Compounds with a hit are over-represented: about 2.7% of the library has one in this group of screens.
BB579 growth dn – chemicals that inhibit yeast BB579 growth in restrictive medium (lifespan-shortening candidates). S. cerevisiae BB579 growth, OD615, 48 h. AID 804. inhibition, % at 10 µM. 140,000 compounds, 0.51% hits;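 active means inhibition above a set limit, 3 SD over the mean compound inhibition, cut at about 44% in these data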
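System: DeaD yeast strain BB579; buffer or medium: CSMM-D dextrose restrictive medium; technique: OD at 615 nm; schedule: 4 h cell preincubation, 48 h compound exposure, 30 °C humidified; doses: single 10 µM dose; controls: amphotericin B 10 µg/mL, positive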
RAM inhibit – blocks the yeast RAM network | inhibition, % at 50 µM | S. cerevisiae dse1pr::URA3 reporter, 5-FOA growth OD615, 2 d; analog-sensitive cbk1-as2 kinase mutant strain | 190,000 compounds, 1.8% hits | AID 868;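 active means inhibition above a set limit, 3 SD over mean compound inhibition, cut at about 8.4% in these data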;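 further: inhibition rescues growth on 5-FOA so higher OD means more RAM inhibition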
Yeast lifespan up – extends the lifespan of yeast | 130,000 compounds, 0.68% hits | inhibition of the nicotinamide effect, % at 10 µM | S. cerevisiae growth with nicotinamide, OD615; deaD strain in restrictive glucose medium;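 active means inhibition above a set limit, placed 3 SD over the median of all compounds, cut at about 26% in these data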
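Material: Modified budding yeast, DeaD strain | Medium: Restrictive glucose medium | Probe or stimulus: 1.5 mM nicotinamide | Dosing: Single dose 10 µM compound, 0.25% DMSO | Times: 48 h at 30 °C | Technique: OD615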
SDO1 yeast rescue – restores growth of sdo1-depleted yeast | S. cerevisiae sdo1-depleted JHY4D growth rescue, OD600 30 h; active compounds read high; pdr5 snq2 efflux-pump mutant strain | 140,000 compounds, 0.21% hits | z-score at 10 µM;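 active means z-score above 3 at both the 24 hr and the 30 hr optical density reads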
Large screens that a line does not name were inactive.

Cc1ccc(O)c(-c2cc(C(=O)Nc3ccc(S(=O)(=O)N4CC(C)OC(C)C4)cc3)[nH]n2)c1 (stereo not drawn)	RAM inhibit 8.9
COc1ccccc1CNCc1cccc(Oc2ccccc2)c1	none (no result: BB579 growth dn, Yeast lifespan up, SDO1 yeast rescue)
CCOC(=O)/C(=N\Nc1cccc(C(F)(F)F)c1)N1CCOCC1	none (no result: BB579 growth dn, Yeast lifespan up, SDO1 yeast rescue)
Cc1ccc(C)c(NC(=O)c2ccc3ccccc3n2)c1	RAM inhibit 10
CC1CCCC(NC(=O)CCCn2c(=S)[nH]c3ccccc3c2=O)C1C (stereo not drawn)	RAM inhibit 9.0 (no result: BB579 growth dn, Yeast lifespan up, SDO1 yeast rescue)
CCN(CC)S(=O)(=O)c1ccc2oc(SCc3ccc(F)cc3)nc2c1	RAM inhibit 10.0
Cc1cc(-c2n[nH]c(=S)n2/N=C/c2cc([N+](=O)[O-])ccc2Cl)n[nH]1	BB579 growth dn 96.5
CSc1nc(N)nc(-c2cccs2)c1C#N	none
COc1ccc(NC(=O)COC(=O)c2ncc(Cl)c(Cl)c2Cl)c(OC)c1	none
Cc1ccc(/C=C/C(=O)O)cc1S(=O)(=O)NC1CCS(=O)(=O)C1 (stereo not drawn)	none (no result: BB579 growth dn, Yeast lifespan up, SDO1 yeast rescue)
CCc1cc2c(=O)c(-c3ccc4c(c3)OCCO4)coc2cc1OC(=O)c1ccco1	none
CC(C)(C)c1ccc(-c2nc(-c3ccncc3)no2)cc1	BB579 growth dn 68 (no result: Yeast lifespan up)
CN(C)c1ccc(-c2nn3c(C4CCCCC4)nnc3s2)cc1	RAM inhibit 8.6
Cc1nn(-c2ccccc2)c2c1C(c1ccc([N+](=O)[O-])cc1)N1C(=N2)C(=O)Nc2ccccc21 (stereo not drawn)	none
N=c1c2c(-c3ccccc3)c(-c3ccccc3)n(Cc3ccco3)c2ncn1CCCn1ccnc1	Yeast lifespan up 43.3
Fc1ccc(NC(=S)NC23CN4CN(CN(C4)C2)C3)cc1	none
CC(Sc1nc(-c2ccccc2)cs1)C(=O)Nc1ccc(Cl)cn1 (stereo not drawn)	RAM inhibit 9.5
CC1CCN(S(=O)(=O)c2ccc(NC(=O)N3c4ccccc4Sc4ccccc43)cc2)CC1	none
c1ccc(-n2nnnc2SCc2cccc(CSc3nnnn3-c3ccccc3)n2)cc1	RAM inhibit 8.9 (no result: Yeast lifespan up)
Cc1cc(NC(=O)c2cccc(F)c2)ncc1NC(=O)c1ccco1	Yeast lifespan up 31.1
c1ccc(-c2c(-c3ccccc3)n(Cc3ccco3)c3ncnc(NCCCn4ccnc4)c23)cc1	Yeast lifespan up 43.1
COc1ccc(C(=O)OCn2nnc3ccccc3c2=O)cc1[N+](=O)[O-]	none (no result: BB579 growth dn, Yeast lifespan up, SDO1 yeast rescue)
CC(c1cccs1)N(Cc1ccco1)C(=O)Nc1ccc(Cl)c(Cl)c1 (stereo not drawn)	RAM inhibit 11.2
c1ccc(N2CCN(c3nnnn3-c3ccccc3)CC2)cc1	none
COc1cc(/C=N/NC(N)=O)ccc1OC(=O)c1cccs1	none (no result: BB579 growth dn, Yeast lifespan up, SDO1 yeast rescue)
CCOCCCN1CN(Cc2ccco2)CNC1=S	none (no result: BB579 growth dn, Yeast lifespan up, SDO1 yeast rescue)
CCOCCCNC(=O)CN1C(=O)/C(=C\c2ccc(C)cc2)Sc2ccccc21	none
Nc1c(S(=O)(=O)c2ccccc2)c2nc3ccccc3nc2n1CCN1CCOCC1	none
CCCn1c(=O)c(C(=O)NNS(=O)(=O)c2ccc(Cl)cc2)c(O)c2ccccc21	Yeast lifespan up 27
CCC(C)NC(=O)CS(=O)Cc1nc(-c2ccccc2C)oc1C (stereo not drawn)	BB579 growth dn 47
COC(=O)C(=Cc1ccc(OCc2ccc([N+](=O)[O-])cc2)c(OC)c1)C(=O)OC	RAM inhibit 9.2
COC(=O)c1ccc(OCC(O)CN2C(=O)c3ccccc3S2(=O)=O)cc1 (stereo not drawn)	none (no result: BB579 growth dn, Yeast lifespan up, SDO1 yeast rescue)
COCCn1c(SCC(=O)N2CCc3ccccc3C2)nc2cc(Cl)ccc2c1=O	none
CCN1C(=O)/C(=C2\SC(=S)N(CCCOC)C2=O)c2ccccc21	RAM inhibit 9.5
COCCN1CCn2c(nc3cc(NC(=O)c4cccs4)ccc32)C1	none
Cc1ccccc1OCc1nc2c3c(ncn2n1)-c1ccccc1CC31CCCC1	RAM inhibit 11
CCCN(CCC)C(=O)CC(c1ccccc1)c1ccc(C)cc1O (stereo not drawn)	none
CCCCCCCCn1c(N2CCN(c3cccc(Cl)c3)CC2)nc2c1c(=O)[nH]c(=O)n2C	RAM inhibit 9.1
COc1ccc(CC(=O)NNS(=O)(=O)c2ccccc2)cc1OC	none (no result: BB579 growth dn, Yeast lifespan up, SDO1 yeast rescue)
CC(C)N1CCC(N2CCN(C3CCCCCC3)CC2CCO)CC1 (stereo not drawn)	none (no result: BB579 growth dn, Yeast lifespan up, SDO1 yeast rescue)
CC(C)(C)c1n[nH]c2c1CCCC2	Yeast lifespan up 28.0
COc1ccc(C2=C(N)c3ccccc3C2=O)cc1	none
O=C(CSc1cccc2cccnc12)N1CCCC1	none
O=C1C2C3C=CC(C3)C2C(=O)N1c1ccc(N2CCN(c3ccccn3)CC2)c([N+](=O)[O-])c1 (stereo not drawn)	none (no result: BB579 growth dn, Yeast lifespan up, SDO1 yeast rescue)
COCCNC(=O)C(c1ccc(F)cc1)N(C(=O)CCC(=O)Nc1nccs1)c1cccc(C)c1 (stereo not drawn)	RAM inhibit 9.6 (no result: BB579 growth dn, Yeast lifespan up, SDO1 yeast rescue)
CCCNC(=O)Cn1c(=O)/c(=C\c2ccc(-c3cccc([N+](=O)[O-])c3)o2)s/c1=C\C(=O)C(C)(C)C	RAM inhibit 9.4
CCOC(=O)c1cc([N+](=O)[O-])c([N+](=O)[O-])cc1NC(C)=O	BB579 growth dn 99.0
CCOC(=O)C1=NN(c2ccccc2)C(=O)/C1=C\c1ccc(N(C)C)cc1	none
O=S(=O)(c1ccc(-c2nnc(SCc3ccccc3)o2)cc1)N1CCCC1	RAM inhibit 9.3
COc1ccc(C(=O)NCc2ccc3c(c2)OCO3)cc1S(=O)(=O)N(C)Cc1ccccc1	RAM inhibit 9.6
CCOC(=O)c1cc(-c2ccccc2)sc1NC(=O)C(C)Sc1nnc(C)s1 (stereo not drawn)	RAM inhibit 11
CCOC(=O)c1c(NC(=O)c2c(Br)cnn2CC)sc(C)c1C	RAM inhibit 9.1 (no result: Yeast lifespan up)
CC(C)OCCCNC(=O)c1c(N)n(/N=C/c2cccs2)c2nc3ccccc3nc12	RAM inhibit 11
CN(C(=O)c1ccc(COc2ccccc2Br)o1)c1ccccc1	none (no result: BB579 growth dn, Yeast lifespan up, SDO1 yeast rescue)
COc1ccc(-c2ccnc(SCC(=O)c3ccc(Cl)cc3)n2)cc1	RAM inhibit 8.9
COc1ccc(OCc2nc(C#N)c(N3CCN(c4ccc(OC)cc4)CC3)o2)cc1	RAM inhibit 8.4
CSC1=NSC2=NC(=O)/C(=C\c3cccs3)C(=N)N12	Yeast lifespan up 43
O=C(NCC1CCCO1)c1cc(S(=O)(=O)N2CCCC2)c(Cl)cc1Cl (stereo not drawn)	none (no result: BB579 growth dn, Yeast lifespan up, SDO1 yeast rescue)
COc1ccccc1/C=N/N1C(=O)C(CC(=O)Nc2ccc([N+](=O)[O-])cc2OC)SC1=Nc1cccc(C)c1C (stereo not drawn)	RAM inhibit 11 (no result: BB579 growth dn, Yeast lifespan up, SDO1 yeast rescue)
Cc1ccc(C(=O)NC(=S)Nc2ccc(Oc3ccc(Cl)cc3)cc2)cc1	none
Cn1c(N)c(S(=O)(=O)c2ccc(Br)cc2)c2nc3ccccc3nc21	RAM inhibit 9.7
CCOCCCNS(=O)(=O)c1ccc(NC(=O)C2CC(=O)N(c3ccc(C)cc3)C2)cc1 (stereo not drawn)	none (no result: BB579 growth dn, Yeast lifespan up, SDO1 yeast rescue)
Cc1ccc(NC(=O)CSc2nc3c(cc2C#N)C(=O)CCC3)cc1S(=O)(=O)N(C)C	RAM inhibit 8.5
O=C(COC(=O)/C=C/c1ccc(Cl)cc1)Nc1ccccc1-c1ccccc1	RAM inhibit 8.7
CCOC(=O)/C(=N\Nc1cccc(C(F)(F)F)c1)N(CCOC)CCOC	BB579 growth dn 54.4
CCOC(=O)C(C)(C)N(Cc1cccc(C)c1)S(=O)(=O)c1ccc(Cl)c([N+](=O)[O-])c1	RAM inhibit 11

Screens: PubChem BioAssay, several laboratories
